Measurements reported in ChEMBL document CHEMBL1154082, “Inhibition of human vascular NADPH oxidase by apocynin derived oligophenols” (Bioorg Med Chem, 2009).
Calls of active or inactive are those of the source. The rule behind the calls is not given here.

Experiments:
[1] = (§1) Inhibition of NADPH oxidase in human HUVEC assessed as inhibition of superoxide anion generation by cytochrome-C reduction assay
Summary of the method: (§2)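 HUVEC (10^5 cells/mL) in phenol red-free DMEM, 10 min at 37°C. LDL (100 μg/mL) activates oxidase. Compound 0–1000 μM with NADPH 100 μM and cytochrome c 250 μM, ±SOD 200 μg/mL, 30 min at room temperature. A550 read. Superoxide taken from the SOD-inhibitable difference using ε 18.7 cm−1mM−1; triplicate.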

Homo sapiens [2] = species: Homo sapiens; test: as §1; summary of the method: as §2
Homo sapiens [3] = species: Homo sapiens; test: Inhibition of NADPH oxidase in human HUVEC assessed as inhibition of superoxide anion generation by DHE staining confocal microscopy
Summary of the method: (§3)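 HUVEC in phenol red-free DMEM exposed to compound 0–1 mM for 2 h, washed twice in PBS, resuspended in fresh DMEM. NADPH oxidase activated with PMA (1 μM) for 30 min, then DHE (3 μM) for 30 min, then NADPH (100 μM); kept in dark. Oxyethidium red fluorescence imaged by confocal microscopy, qualitative.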

[4] = Inhibition of p47phox/p22phox interaction by ELISA
Homo sapiens [5] = species: Homo sapiens; test: Inhibition of NADPH oxidase in human HUVEC assessed as inhibition of superoxide anion generation up to 1 mM by DHE staining confocal microscopy; summary of the method: as §3

Row | Structure (SMILES) | IC50 [1] [µM] | logIC50 (Homo sapiens [2]) | Activity (Homo sapiens [3]) | IC50 [4] [µM] | logIC50 [4] | Activity (Homo sapiens [5])
1 | COC1=CC(C(C)=O)=C/C(=C2\C(=O)C(OC)=C(c3cc(C(C)=O)cc(OC)c3O)C(C(C)=O)=C2O)C1=O | 0.03 | -1.51 | Active | 1.6 | 0.2 | –
2 | COc1cc(C(C)=O)ccc1O [APOCYNIN] | 1090 | 3.04 | – | 61000 | 4.78 | inactive
